Laboratory results published in ChEMBL document CHEMBL3414571, “The discovery of macrocyclic XIAP antagonists from a DNA-programmed chemistry library, and their optimization to give lead compounds with in vivo antitumor activity” (J Med Chem, 2015).
Numbered stars: 1 amine (or outer) side, 2 acyl side, 3 side chain; on linkers, the order of the positions; unused ones are H or OH. Bridge positions count the residues as written; N and C are the ends. Square brackets hold non-standard residues; d marks the D form. Peptide text beside a SMILES is read from it. * marks the point of attachment. X1 = O=C(O)CN(CCN[*:1])CCn1cc(CCC(=O)[*:2])nn1; NMeA = CN[C@@H](C)C(=O)O; Pra = C#CC[C@H](N)C(=O)O; X2 = [N-]=[N+]=NCC*

Assays:
A549 = assay: Antiproliferative activity against human A549 cells assessed as inhibition of cell proliferation after 72 hrs by MTS assay; format: functional, cell-based; conditions: A549, 72 h
[1] = Inhibition of XIAP BIR2 (124 to 240 residues) C202A/C213G mutant (unknown origin) incubated for 60 mins by biotinylated SMAC peptide Alpha-screen assay; set-up: species or system Homo sapiens
BIR2 domain of XIAP = BIR2 domain of XIAP (Homo sapiens, UniProt P98170, C202A/C213G); assay: Inhibition of XIAP BIR2-3 (124 to 356 residues) C202A/C213G mutant (unknown origin) in human THP1 cells using fluoresceinated caspase-3 substrate by caspase-3 rescue assay; format: cell-based, THP-1
[2] = molecular target: E3 ubiquitin-protein ligase XIAP (Homo sapiens, UniProt P98170); assay: Inhibition of XIAP BIR3 (241 to 356 residues) (unknown origin) incubated for 60 mins by fluoresceinated modified SMAC peptide based fluorescence polarization assay
MDA-MB-231 = assay: Antiproliferative activity against human MDA-MB-231 cells assessed as inhibition of cell proliferation after 72 hrs by MTS assay; format: functional, cell-based; conditions: MDA-MB-231, 72 h
[3] = Antiproliferative activity against human A875 cells assessed as inhibition of cell proliferation after 72 hrs by MTS assay; format: functional, cell-based; conditions: A875, 72 h
[4] = Volume of distribution at steady state in Balb/C mouse at 1 mg/kg, iv administered as single dose by LC-MS/MS method; format: ADME, organism-based; set-up: dose 1 mg/kg, route intravenous; conditions: in vivo, read-out: Vdss
Summary of the method: (§1)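 Mice received one intravenous dose, and parent compound levels in blood were monitored over time. Plasma pharmacokinetic parameters were derived from these concentration–time profiles.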

[5] = Mean residence time in Balb/C mouse at 1 mg/kg, iv administered as single dose by LC-MS/MS method; format: ADME, organism-based; set-up: dose 1 mg/kg, route intravenous; conditions: in vivo; summary of the method: as §1
[6] = Half life in Balb/C mouse at 1 mg/kg, iv administered as single dose by LC-MS/MS method; format: ADME, organism-based; set-up: dose 1 mg/kg, route intravenous; conditions: in vivo; summary of the method: as §1
[7] = molecular target: Baculoviral IAP repeat-containing protein 2 (Homo sapiens, UniProt Q13490); assay: Inhibition of cIAP1 BIR2-3 (154 to 352 residues) (unknown origin) fluoresceinated dimeric SMAC peptide based fluorescence polarization assay
Mus musculus [8] = assay: AUClast in Balb/C mouse at 1 mg/kg, iv administered as single dose by LC-MS/MS method; format: ADME, organism-based, Plasma; set-up: time 0 - last, dose 1 mg/kg, route intravenous; conditions: in vivo; summary of the method: as §1
[9] = Mean residence time in Balb/C mouse at 0.2 mg/kg, iv administered as single dose by LC-MS/MS method; format: ADME, organism-based; set-up: dose 0.2 mg/kg, route intravenous; conditions: in vivo; summary of the method: as §1
[10] = Half life in Balb/C mouse at 0.2 mg/kg, iv administered as single dose by LC-MS/MS method; format: ADME, organism-based; set-up: dose 0.2 mg/kg, route intravenous; conditions: in vivo; summary of the method: as §1
[11] = Volume of distribution at steady state in Balb/C mouse at 0.2 mg/kg, iv administered as single dose by LC-MS/MS method; format: ADME, organism-based; set-up: dose 0.2 mg/kg, route intravenous; conditions: in vivo, read-out: Vdss; summary of the method: as §1
Mus musculus [12] = assay: AUClast in Balb/C mouse at 0.2 mg/kg, iv administered as single dose by LC-MS/MS method; format: ADME, organism-based, Plasma; set-up: dose 0.2 mg/kg, route intravenous, time 0 - last; conditions: in vivo; summary of the method: as §1

Chain of E3 ubiquitin-protein ligase XIAP (P98170 whole entry, looked up, the tested form may be a part): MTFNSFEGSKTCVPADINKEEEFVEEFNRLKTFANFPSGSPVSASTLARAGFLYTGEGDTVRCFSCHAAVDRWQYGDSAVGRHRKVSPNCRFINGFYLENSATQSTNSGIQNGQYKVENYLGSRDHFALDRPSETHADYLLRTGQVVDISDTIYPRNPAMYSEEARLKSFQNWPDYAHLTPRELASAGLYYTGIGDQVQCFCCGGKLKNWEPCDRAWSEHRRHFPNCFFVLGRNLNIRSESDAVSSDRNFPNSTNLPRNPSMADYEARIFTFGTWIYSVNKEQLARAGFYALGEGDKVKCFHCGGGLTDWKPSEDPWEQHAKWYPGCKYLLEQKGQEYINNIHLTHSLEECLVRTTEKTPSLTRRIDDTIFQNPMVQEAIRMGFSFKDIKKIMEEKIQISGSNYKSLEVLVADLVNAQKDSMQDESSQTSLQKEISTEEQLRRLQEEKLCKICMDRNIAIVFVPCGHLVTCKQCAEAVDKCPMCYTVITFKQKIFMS
Chain of BIR2 domain of XIAP (P98170 whole entry C202A/C213G, looked up, the tested form may be a part): as the sequence (P98170 whole entry, looked up, the tested form may be a part) above, with C202A, C213G counted along it
Chain of Baculoviral IAP repeat-containing protein 2 (Q13490 whole entry, the tested form may be a part): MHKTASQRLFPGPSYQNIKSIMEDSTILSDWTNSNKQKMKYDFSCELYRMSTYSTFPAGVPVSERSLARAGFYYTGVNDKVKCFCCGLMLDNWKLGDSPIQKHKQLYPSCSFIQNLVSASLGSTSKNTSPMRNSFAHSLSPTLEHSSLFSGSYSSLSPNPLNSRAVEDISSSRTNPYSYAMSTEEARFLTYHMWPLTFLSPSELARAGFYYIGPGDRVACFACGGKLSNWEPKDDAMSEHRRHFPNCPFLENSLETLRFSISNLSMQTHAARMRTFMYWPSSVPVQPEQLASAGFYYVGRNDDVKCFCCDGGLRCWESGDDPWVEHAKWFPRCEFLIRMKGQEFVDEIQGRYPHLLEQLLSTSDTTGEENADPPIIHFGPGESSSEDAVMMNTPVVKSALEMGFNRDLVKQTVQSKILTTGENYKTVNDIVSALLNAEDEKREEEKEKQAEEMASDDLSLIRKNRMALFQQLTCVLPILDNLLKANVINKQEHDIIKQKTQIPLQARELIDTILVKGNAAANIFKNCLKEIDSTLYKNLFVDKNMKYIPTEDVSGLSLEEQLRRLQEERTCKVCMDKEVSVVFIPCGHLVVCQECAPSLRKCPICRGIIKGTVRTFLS

Row | IC50 (A549) | IC50 [1] | EC50 (BIR2 domain of XIAP) | IC50 [2] | IC50 (MDA-MB-231) | SMILES | IC50 [3] | also measured
1 | > 25000 nM | 219 nM | 34 nM | 29 nM | 197 nM | CN[C@@H](C)C(=O)N[C@H](C(=O)N1C[C@@H]2C[C@H]1C(=O)N[C@@H](Cc1cccc3ccccc13)C(=O)N[C@H](C(=O)O)Cc1ccc(cc1)OCc1cn(nn1)[C@H]1C[C@@H](C(=O)N[C@@H](Cc3cccc4ccccc34)C(=O)N[C@H](C(=O)O)Cc3ccc(cc3)OCc3cn2nn3)N(C(=O)[C@@H](NC(=O)[C@H](C)NC)C(C)C)C1)C(C)C | 422 nM | 
2 | > 25000 nM | 300 nM | 49 nM | 65 nM | 2010 nM | CN[C@@H](C)C(=O)N[C@H](C(=O)N1C[C@@H]2C[C@H]1C(=O)N[C@@H](Cc1ccc3ccccc3c1)C(=O)N[C@H](C(=O)O)Cc1cn(nn1)[C@H]1C[C@@H](C(=O)N[C@@H](Cc3ccc4ccccc4c3)C(=O)N[C@H](C(=O)O)Cc3cn2nn3)N(C(=O)[C@@H](NC(=O)[C@H](C)NC)C(C)C)C1)C(C)C | 6140 nM | Vd [4]: 0.18 L/kg; MRT [5]: 0.25 h; half-life [6]: 9.6 min; IC50 [7]: 3 nM; AUClast (Mus musculus [8]): 1070 ng·h/mL
3 |  | > 18800 nM |  | 1320 nM |  | CN[C@@H](C)C(=O)N[C@H]1Cc2cn(nn2)CCOc2ccc(cc2)C[C@@H](C(=O)O)NC(=O)[C@H](Cc2ccccc2)NC(=O)[C@@H]2CCCN2C1=O |  | 
4 |  | 4870 nM |  | 366 nM |  | CN[C@@H](C)C(=O)N[C@H]1Cc2ccc(cc2)OCc2cn(nn2)CCCOc2ccc(cc2)C[C@@H](C(=O)O)NC(=O)[C@H](Cc2ccccc2)NC(=O)[C@@H]2CCCN2C1=O |  | 
5 | > 25000 nM | 740 nM |  |  | 14 nM | CN[C@@H](C)C(=O)N[C@H](C(=O)N1C[C@@H]2C[C@H]1C(=O)N[C@@H](Cc1ccc3ccccc3c1)C(=O)N[C@H](C(=O)O)Cc1ccc(cc1)OCc1cn(nn1)[C@H]1C[C@@H](C(=O)N[C@@H](Cc3ccc4ccccc4c3)C(=O)N[C@H](C(=O)O)Cc3ccc(cc3)OCc3cn2nn3)N(C(=O)[C@@H](NC(=O)[C@H](C)NC)C2CCCCC2)C1)C1CCCCC1 | 84 nM | MRT [9]: 2.5 h; half-life [10]: 1.9 h; Vd [11]: 0.7 L/kg; AUClast (Mus musculus [12]): 457 ng·h/mL
6 |  | > 18800 nM |  | 900 nM |  | CN[C@@H](C)C(=O)N[C@H]1CCCCNC(=O)CCc2cn(nn2)CCN(CC(=O)O)CCNC(=O)[C@H](Cc2ccccc2)NC(=O)[C@@H]2CCCN2C1=O (H-[NMeA]KPF[X1]; lactam 2-C) |  | 
7 | > 25000 nM | 333 nM | 59 nM | 40 nM | 82 nM | CN[C@@H](C)C(=O)N[C@H](C(=O)N1C[C@@H]2C[C@H]1C(=O)N[C@@H](Cc1ccc3ccccc3c1)C(=O)N[C@H](C(=O)O)Cc1ccc(cc1)OCc1cn(nn1)[C@H]1C[C@@H](C(=O)N[C@@H](Cc3ccc4ccccc4c3)C(=O)N[C@H](C(=O)O)Cc3ccc(cc3)OCc3cn2nn3)N(C(=O)[C@@H](NC(=O)[C@H](C)NC)C(C)C)C1)C(C)C | 218 nM | 
8 |  | > 18800 nM |  | 1490 nM |  | CN[C@@H](C)C(=O)N[C@H]1CCCCNC(=O)CCc2cn(nn2)CCOc2ccc(cc2)C[C@@H](C(=O)O)NC(=O)[C@H](Cc2ccccc2)NC(=O)[C@@H]2CCCN2C1=O |  | 
9 |  | 827 nM |  | 214 nM |  | CN[C@@H](C)C(=O)N[C@H](C(=O)N1C[C@@H]2C[C@H]1C(=O)N[C@@H](Cc1ccc3ccccc3c1)C(=O)N[C@H](C(=O)O)Cc1ccc(cc1)OCc1cn2nn1)C(C)(C)C |  | 
10 |  | 540 nM |  | 180 nM |  | C#CC[C@H](NC(=O)[C@H](C)NC)C(=O)N1CCC[C@H]1C(=O)N[C@@H](Cc1ccccc1)C(=O)N[C@@H](Cc1ccc(OCCN=[N+]=[N-])cc1)C(=O)O (H-[NMeA][Pra]PFY(X2)-OH) |  | 
